High-throughput results deposited in PubChem BioAssay by Johns Hopkins Ion Channel Center.
Only some compounds are listed: those with a hit (about 3.1% of all), similar ones and a draw of the others.
KCNK3 block = human KCNK3 channel inhibition, primary screen | CHO-KCNK3 thallium flux, FluxOR fluorescence; stronger effect = lower value | B-score at 10 µM | 340,000 compounds, 0.84% hits | AID 602410;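 active means B-score under library mean minus 4 SD, starting fluorescence ratio at most library mean plus 5 SD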;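 further: more negative B-score means stronger inhibition of thallium flux through KCNK3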
hERG protect = shields human hERG channel from block by proarrhythmic agents | CHO-hERG, FluxOR thallium flux, dofetilide IC70 present | 310,000 compounds, 0.51% hits | activation (rescue from dofetilide block), less the hit threshold, % at 10 µM | Q12809;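 active means activation above the mean of controls blocked by dofetilide plus 5 SD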;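 further: thallium influx through hERG after potassium depolarization seen as dye fluorescence rise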
KCNK9 block = inhibitors of human KCNK9 two-pore domain potassium channel; AID 488922; B-score at 10 µM; HEK293 KCNK9, FluxOR thallium flux fluorescence; stronger effect = lower value; 310,000 compounds, 1.2% hits; Q9NPC2;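 active means ratio B-score over 3 SD below the library mean, with starting fluorescence within 5 SD of its mean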;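 further: negative B-score means less thallium flux so channel inhibition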
KCNQ1 pot = potentiates or activates the human KCNQ1 potassium channel | AID 2648 | B-score at 10 µM | P51787 | 310,000 compounds, 0.35% hits | CHO-K1 KCNQ1, thallium flux FluxOR fluorescence; stronger effect = higher value;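 active means fluorescence ratio B-score, a plate-corrected score, at least three library SD, with initial intensity B-score within 5 SD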
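System: CHO-K1 cells stably expressing KCNQ1 / Medium: assay buffer for compound exposure, DMSO matched across wells / Reagent: thallium- and potassium-containing depolarizing buffer / Compound: one concentration, matched DMSO / Incubation: 20 min compound pretreatment at room temperature / Measured by: kinetic FluxOR fluorescence, 10 s baseline plus 110 s post-stimulus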
KCNQ1 block = blocks the human KCNQ1 potassium channel; P51787; CHO-K1 KCNQ1, FluxOR thallium flux fluorescence; stronger effect = higher value; B-score at 10 µM; 310,000 compounds, 1.3% hits;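 active means compounds whose thallium flux B-score, printed positive for inhibition, exceeds three library SD while starting fluorescence stays within three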;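 further: channel opened by potassium depolarization with thallium stimulus after 20 min compound exposure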
KCNK9 block conf = confirmation of human KCNK9 potassium channel inhibitors; AID 492992; HEK293 KCNK9 cells, FluxOR thallium flux fluorescence; shares compounds with KCNK9 block; inhibition, % at 10 µM; 4,900 compounds, 43% hits;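 active means thallium signal inhibited by more than 5 SD of the compound-free buffer control wells, on both duplicate plates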
Kir2-1 spec = selectivity of KCNK9 modulators against mouse Kir2.1. shares compounds with KCNK9 block. Kir2.1 cells, FluxOR thallium flux fluorescence. inhibition, % at 10 µM. 4,900 compounds, 4% hits;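 active means thallium signal drop more than 5 SD beyond the mean of the no-compound control wells, seen in both duplicate plates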;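 further: signal is fluorescence rise after thallium addition divided by baseline fluorescence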
Target sequence (P35561 whole entry, looked up): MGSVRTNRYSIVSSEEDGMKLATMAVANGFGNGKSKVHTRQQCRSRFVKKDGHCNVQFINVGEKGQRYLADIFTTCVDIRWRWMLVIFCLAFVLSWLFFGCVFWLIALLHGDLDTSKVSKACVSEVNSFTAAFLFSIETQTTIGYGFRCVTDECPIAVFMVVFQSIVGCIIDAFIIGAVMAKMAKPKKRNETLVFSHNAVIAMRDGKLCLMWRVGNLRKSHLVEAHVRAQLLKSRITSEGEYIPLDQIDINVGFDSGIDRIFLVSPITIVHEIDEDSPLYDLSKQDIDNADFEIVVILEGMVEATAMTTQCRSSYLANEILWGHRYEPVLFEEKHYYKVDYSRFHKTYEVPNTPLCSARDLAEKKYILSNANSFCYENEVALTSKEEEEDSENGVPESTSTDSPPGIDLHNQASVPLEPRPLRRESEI
HEK293 Tl ctr = second counter-screen for KCNK9 modulators: effect in non-induced cells. AID 492997. inhibition, % at 10 µM. shares compounds with KCNK9 block. 4,900 compounds, 40% hits. non-induced KCNK9-HEK293, FluxOR thallium flux;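 active means thallium signal drop beyond 5 SD of the untreated control mean, on both duplicate plates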
Each line names hits and unclear results; the compound was inactive in the other large screens (follow-up assays come after a bar, where shown).

COC(=O)C1=C(C)NC(C)=C(C(=O)OC)C1c1ccc(-c2cccc(Cl)c2Cl)o1	none
COC(=O)c1ccc(/C=N/N2CCN(Cc3ccc(C)cc3C)CC2)cc1	none | KCNK9 block conf inactive | Kir2-1 spec inactive | HEK293 Tl ctr inactive
CCOC(=O)c1c(C)[nH]c(C(=O)COC(=O)C2(C)CC2(Cl)Cl)c1C (stereo not given)	KCNK9 block -17 | KCNK9 block conf inactive | Kir2-1 spec inactive | HEK293 Tl ctr inactive
COc1cccc2cc(C(C)N(CCCN3CCOCC3)C(=S)Nc3c(C)cccc3C)oc12 (stereo not given)	none
Cc1ccccc1CN(C)CC(=O)Nc1ccccc1-c1ccccc1	KCNK9 block -10 | KCNK9 block conf 71% | Kir2-1 spec 55% | HEK293 Tl ctr 42%
Fc1cccc(-c2cc3nc4c(c(N5CCC6(CC5)OCCO6)n3n2)CCCC4)c1	KCNK9 block -8.4 | KCNK9 block conf inactive | Kir2-1 spec inactive | HEK293 Tl ctr inactive
O=C(N/N=C/c1ccccn1)c1cc(-c2ccc3ccccc3c2)n[nH]1	KCNK9 block -13 | KCNK9 block conf 45% | Kir2-1 spec inactive | HEK293 Tl ctr 31%
Cc1ccc(-c2[nH]c(-c3ccc(C(=O)O)cc3)nc2-c2ccccc2)cc1	none
Cc1ccc(S(=O)(=O)Nc2ccccc2-c2nc3ccccc3[nH]c2=O)cc1	none (no result: hERG protect, KCNK9 block, KCNQ1 pot, KCNQ1 block)
Cc1ccccc1CC1(CO)CCCN(C(=O)c2cccc(Cl)c2)C1 (stereo not given)	none | KCNK9 block conf inactive | Kir2-1 spec inactive | HEK293 Tl ctr 24%
C=CCn1c(/N=C/c2ccc(N(C)C)cc2)nc2ccccc21	none
COc1ccc2[nH]c3c(c2c1)CC(C)NC3=O (stereo not given)	none
COc1ccccc1C1CCN(Cc2cccc3ccccc23)CC1	none | KCNK9 block conf inactive | Kir2-1 spec inactive | HEK293 Tl ctr 27%
NS(=O)(=O)c1ccc(S(=O)(=O)c2ccccc2)nc1	none
O=C1C(Cc2ccccc2)Nc2ncnc(N3CCc4ccccc4C3)c2N1Cc1ccc(Cl)cc1 (stereo not given)	KCNK9 block -10 | KCNK9 block conf 46% | Kir2-1 spec inactive | HEK293 Tl ctr 36%
Fc1ccccc1N1CCN(Cc2cc(-c3ccccc3)on2)CC1	none | KCNK9 block conf inactive | Kir2-1 spec inactive | HEK293 Tl ctr inactive
Cc1ccnc(NC(=O)c2cccc(NC(=O)CC3SC(N4CCCCC4)=NC3=O)c2)c1 (stereo not given)	none (no result: hERG protect, KCNK9 block, KCNQ1 pot, KCNQ1 block)
CCOC(=O)[C@H]1[C@H]2COc3ccc(Cl)cc3[C@@H]2N2C(=O)CN(Cc3ccc(C)cc3)C(=O)[C@@]12C	none (no result: hERG protect, KCNK9 block, KCNQ1 pot, KCNQ1 block)
CCOc1cc(C(=O)NC(C)CCc2ccccc2)cc(OCC)c1OCC (stereo not given)	none | KCNK9 block conf inactive | Kir2-1 spec inactive | HEK293 Tl ctr inactive
Cc1cc(Cl)c2oc(C(=O)N(C)CC3CCOCC3)c(C)c2c1	none
Cn1nc(-c2ccccc2F)c2cc(C(=O)Nc3ccc4c(c3)OCCO4)sc21	KCNK9 block -12 | KCNK9 block conf 49% | Kir2-1 spec inactive | HEK293 Tl ctr inactive
COc1ccc(Cl)cc1NC(=O)CN(C)C1CCCCC1	none
O=C(Oc1ccccc1)c1ccccc1C(=O)Oc1ccccc1	none (no result: hERG protect, KCNK9 block, KCNQ1 pot, KCNQ1 block)
Cc1noc(C)c1S(=O)(=O)N1CCN(c2ccc(Cl)cc2)CC1	none
Cc1sc2ncn(/N=C/c3ccco3)c(=O)c2c1C	none
CCOc1ccc(CCNC(=O)COC(=O)COc2ccc(C(C)=O)cc2)cc1OCC	none
CCOc1ccc(/C=C2\SC(=S)N(CCC(=O)Nc3ccc(C(=O)O)cc3)C2=O)cc1	none
COc1cc(O)c(CC=C(C)C)c(O)c1C(=O)CCc1ccc(O)cc1	KCNK9 block -14 | KCNK9 block conf 32% | Kir2-1 spec inactive | HEK293 Tl ctr 34%
O=C(Nc1ccccc1-c1nnc(SCc2ccccc2)o1)c1ccccc1	none | KCNK9 block conf inactive | Kir2-1 spec inactive | HEK293 Tl ctr inactive
COc1cccc(CNC(=O)CN2C(=O)CSc3ccc(S(=O)(=O)N4CCOCC4)cc32)c1	none
COc1ccccc1OCC(=O)NCCSCc1ccc(Cl)cc1	none | KCNK9 block conf inactive | Kir2-1 spec inactive | HEK293 Tl ctr inactive
Cc1ccc(Cl)cc1N1CCN(Cc2cc3c(cc2O)CCC3)CC1	none | KCNK9 block conf inactive | Kir2-1 spec inactive | HEK293 Tl ctr inactive
CSCCC(NC(=O)COc1ccccc1)C(=O)N1CC(C)OC(C)C1 (stereo not given)	none (no result: hERG protect, KCNK9 block, KCNQ1 pot, KCNQ1 block)
c1ccc(-c2noc(CN3CCN(c4ccccc4)CC3)n2)cc1	none
CC(C)OCCCNC(=O)C(=O)N/N=C/c1ccc(OCc2ccccc2)cc1	none
O=C(c1cccs1)N1CCCC(N2CCN(c3cccc(C(F)(F)F)c3)CC2)C1 (stereo not given)	none | KCNK9 block conf inactive | Kir2-1 spec inactive | HEK293 Tl ctr inactive
Cc1cc(OCC(=O)N(C(C)C)C(C)C)ccc1Cl	hERG protect 5.0 | KCNK9 block conf inactive | Kir2-1 spec inactive | HEK293 Tl ctr inactive
CC(CCc1ccccc1)NC(=O)c1cccc(F)c1 (stereo not given)	none
COc1c(C)cc(C(=O)C2CCCN(C(=O)c3cccc(F)c3)C2)cc1C (stereo not given)	none | KCNK9 block conf inactive | Kir2-1 spec inactive | HEK293 Tl ctr inactive
C/C(CCc1oc2ccccc2c1-c1ccc(C)o1)=N/O	none
COc1ccc(NC2CCCN(C(=O)c3ccc4[nH]c(C)c(C)c4c3)C2)cc1 (stereo not given)	KCNK9 block -11.8 | KCNK9 block conf inactive | Kir2-1 spec inactive | HEK293 Tl ctr inactive
CC(C)NC(=O)CN1CCN(C(=O)CCl)CC1	none
Cc1ccc(NC(=O)CN2C(=O)S/C(=C\c3cc(C)n(-c4ccc(C(=O)O)cc4)c3C)C2=O)cc1	none | KCNK9 block conf inactive | Kir2-1 spec inactive | HEK293 Tl ctr inactive
COC(=O)C(Oc1ccc2c(-c3ccc(OC)cc3)cc(=O)oc2c1)c1ccccc1 (stereo not given)	KCNK9 block -9.35 | KCNK9 block conf 54.5% | Kir2-1 spec inactive | HEK293 Tl ctr 35.5%
CCOc1ccccc1N1CCN(C(=O)C2c3ccccc3Oc3ccccc32)CC1	KCNK3 block -9.3, KCNK9 block -12 | KCNK9 block conf 45% | Kir2-1 spec inactive | HEK293 Tl ctr 36%
CC(C)Oc1cccc(C(=O)C2CCCN(C(=O)c3ccccn3)C2)c1 (stereo not given)	none
COc1ccc(NS(=O)(=O)c2ccc(C)c(C(=O)N3CCCCCCC3)c2)cc1	none
Cc1nc(NCc2ccccn2)c2c3c(sc2n1)CCCC3	none | KCNK9 block conf inactive | Kir2-1 spec inactive | HEK293 Tl ctr inactive
